Legend:
Type in all cases: functional
Mus musculus [1] = test: Trypanocidal Activity at I.C.E. value 0.45 when administered perorally.
Mus musculus [2] = test: Trypanocidal Activity at I.C.E. value 0.36 when administered subcutaneously.
Mus musculus [3] = test: Trypanocidal Activity at I.C.E. value 0.24 when administered perorally.
[4] = tested on: Trypanosoma brucei rhodesiense; test: In Vitro measurement of inhibition of leucine uptake in cell culture of Trypanosoma rhodesiense; conditions: read-out: ID50 (the source's name)
In short: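 Trypanosomes harvested from infected rats, cultured 3 h with several concentrations of drug, usually 0.1–100 µg/mL. Radiolabeled L-leucine uptake measured. ID50 is the concentration in µg/mL giving 50% inhibition of incorporation.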

[5] = tested on: Trypanosoma brucei rhodesiense; test: In Vitro measurement of inhibition of thymidine uptake in cell culture of Trypanosoma rhodesiense; conditions: read-out: ID50 (the source's name)
In short: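 Parasites harvested from infected rats and incubated 3 h across a drug concentration series, usually 0.1–100 µg/mL. Incorporation of radiolabeled thymidine measured. ID50 is the concentration (µg/mL) producing 50% inhibition.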

Mus musculus [6] = test: Trypanocidal Activity at I.C.E. value 0.17 when administered subcutaneously.
Mus musculus [7] = test: Trypanocidal Activity at I.C.E. value 0.69 when administered subcutaneously.
In short: (§1)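 Mice, in groups of five per dose, were given a standard inoculum of blood-stage T. rhodesiense that is lethal to all untreated controls, then dosed subcutaneously. Usually 11 dose levels were used (2^n × 0.42 mg/kg).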

Mus musculus [8] = test: Trypanocidal Activity at I.C.E. value 0.33 when administered subcutaneously.
In short: (§2)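 Blood-stage T. rhodesiense infection came from a standard inoculum lethal to all untreated mice. Drug was given by subcutaneous injection to groups of five mice. Survival beyond 30 days counted as cure. […] Sub-curative doses scored 0, and data were normalized at each dose.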

Mus musculus [9] = test: Trypanocidal Activity at I.C.E. value 0.64 when administered subcutaneously.; in short: as §1
Mus musculus [10] = test: Trypanocidal Activity at I.C.E. value 0.43 when administered subcutaneously.; in short: as §2
Mus musculus [11] = test: Trypanocidal Activity at I.C.E. value 0.31 when administered subcutaneously.; in short: as §2
Mus musculus [12] = test: Trypanocidal Activity at I.C.E. value 0.26 when administered subcutaneously.; in short: as §2
Mus musculus [13] = test: Trypanocidal Activity at I.C.E. value 0.27 when administered subcutaneously.; in short: as §2
Mus musculus [14] = test: Trypanocidal Activity at I.C.E. value 0.10 when administered perorally.
Mus musculus [15] = test: Trypanocidal Activity at I.C.E. value 0.18 when administered subcutaneously.
Mus musculus [16] = test: Trypanocidal Activity at I.C.E. value 0.48 when administered subcutaneously.; in short: as §2
Mus musculus [17] = test: Trypanocidal Activity at I.C.E. value 0.46 when administered subcutaneously.; in short: as §2
Mus musculus [18] = test: Trypanocidal Activity at I.C.E. value 0.57 when administered perorally.
Mus musculus [19] = test: Trypanocidal Activity at I.C.E. value 0.63 when administered subcutaneously.; in short: as §1
Mus musculus [20] = test: Trypanocidal Activity at I.C.E. value 0.23 when administered subcutaneously.; in short: as §2
Mus musculus [21] = test: Trypanocidal Activity at I.C.E. value 0.29 when administered subcutaneously.; in short: as §2
Mus musculus [22] = test: Trypanocidal Activity at I.C.E. value 0.21 when administered subcutaneously.
Mus musculus [23] = test: Trypanocidal Activity at I.C.E. value 0.67 when administered subcutaneously.; in short: as §1
Mus musculus [24] = test: Trypanocidal Activity at I.C.E. value 0.61 when administered perorally.
Mus musculus [25] = test: Trypanocidal Activity at I.C.E. value 0.85 when administered subcutaneously.; in short: as §1
Mus musculus [26] = test: Trypanocidal Activity at I.C.E. value 0.39 when administered subcutaneously.; in short: as §2

**Q.** How did the CD50 (Mus musculus [1]) turn out when Br.C[n+]1cccc(COc2ccc(/C=N/NC3=NCCN3)cc2)c1.[Br-] was run?
**A.** The CD50 was 13 mg/kg.

**Q.** And the CD50 (Mus musculus [2])?
**A.** The CD50 was 3.3 mg/kg.

**Q.** With CC(=O)Nc1ccc(-c2cn3ccccc3[n+]2C)cc1.[I-] as the compound, how does the CD50 (Mus musculus [3]) read?
**A.** Its CD50 is 106 mg/kg.

**Q.** And the IC50 [4]?
**A.** Its IC50 is over 10 mg/L.

**Q.** What about the IC50 [5] of the same compound?
**A.** The IC50 was over 10 mg/L.

**Q.** And the CD50 (Mus musculus [6])?
**A.** The CD50 was 212 mg/kg.

**Q.** For Br.Cc1ccc2n(c1)cc(/C=C/c1ccc(/C=N/NC(=N)NO)cc1)[n+]2C.[Br-], which CD50 (Mus musculus [7]) is on record?
**A.** The CD50 was 3.3 mg/kg.

**Q.** How did the IC50 [4] turn out when Br.CNC(=N)N/N=C/c1ccc(-c2c([N+](=O)[O-])n3ccccc3[n+]2C)cc1.[Br-] was run?
**A.** The IC50 was 3.4 mg/L.

**Q.** And the CD50 (Mus musculus [8])?
**A.** The CD50 was 0.4 mg/kg.

**Q.** And the IC50 [5]?
**A.** Its IC50 is 5.4 mg/L.

**Q.** How did the CD50 (Mus musculus [9]) turn out when Br.CC[S+]([O-])c1ccc2n(c1)cc(-c1ccc(/C=N/NC(=N)N)cc1)[n+]2C.[Br-] (centres undefined) was run?
**A.** Its CD50 is 1.6 mg/kg.

**Q.** With Br.C[n+]1c(-c2ccc(/C=N/NC(=N)N)cc2)cn2c1CCCC2.[Br-] as the compound, how does the CD50 (Mus musculus [10]) read?
**A.** The CD50 was 0.4 mg/kg.

**Q.** For Br.Cc1ccn2cc(-c3ccc(/C=N/NC(=N)NN4CCOCC4)cc3)[n+](C)c2c1.[Br-], which CD50 (Mus musculus [11]) is on record?
**A.** The CD50 was 0.8 mg/kg.

**Q.** C[n+]1c(-c2ccc(/C=N/Nc3ncccn3)cc2)cn2ccccc21.[Br-] was tested. Which CD50 (Mus musculus [12]) did it give?
**A.** Its CD50 is 6.6 mg/kg.

**Q.** Which CD50 (Mus musculus [13]) does the source give for Br.C[n+]1c(COc2ccc(/C=N/NC(=N)N3CCCC3)cc2)cn2cc(C(F)(F)F)ccc21.[Br-] here?
**A.** The CD50 was 26 mg/kg.

**Q.** Which results are given for Br.CCNC(=N)N/N=C/c1ccc(OCc2cccc[n+]2C)cc1.[Br-]?
**A.** CD50 (Mus musculus [14]): 212 mg/kg; CD50 (Mus musculus [15]): 6.6 mg/kg

**Q.** Which CD50 (Mus musculus [16]) does the source give for Cc1ccc2n(c1)cc(-c1ccc(/C=N/Nc3ccccn3)cc1)[n+]2C.[Br-] here?
**A.** Its CD50 is 0.8 mg/kg.

**Q.** How did the CD50 (Mus musculus [17]) turn out when Br.CC(NC(=N)N/N=C/c1ccc(-c2cn3ccccc3[n+]2C)cc1)c1ccco1.[Br-] (centres undefined) was run?
**A.** Its CD50 is 1.6 mg/kg.

**Q.** How did the CD50 (Mus musculus [18]) turn out when Cc1ccc(S(=O)(=O)O)cc1.Cc1ccc(S(=O)(=O)[O-])cc1.Cn1c(COc2ccc(/C=N/NC(=N)N3CCCC3)cc2)[n+](C)c2ccccc21 was run?
**A.** Its CD50 is 6.6 mg/kg.

**Q.** And the CD50 (Mus musculus [8])?
**A.** Its CD50 is 0.8 mg/kg.

**Q.** Cc1ccc(S(=O)(=O)O)cc1.Cc1ccc(S(=O)(=O)[O-])cc1.Cn1cc[n+](C)c1/C=C/c1ccc(/C=N/NC(=N)N2CCCC2)cc1 was tested. Which CD50 (Mus musculus [19]) did it give?
**A.** Its CD50 is 0.03 mg/kg.

**Q.** Br.CC/N=C(\NCC)N/N=C/c1ccc(/C=C/c2n(C)cc[n+]2C)cc1.[Br-] was tested. Which CD50 (Mus musculus [17]) did it give?
**A.** The CD50 was 1.6 mg/kg.

**Q.** Which IC50 [4] does the source give for C[n+]1c(COc2ccc(C(=N)N)cc2)cn2ccccc21.Cl.[Cl-] here?
**A.** The IC50 was 12 mg/L.

**Q.** What about the IC50 [5] of the same compound?
**A.** The IC50 was 0.7 mg/L.

**Q.** What about the CD50 (Mus musculus [12]) of the same compound?
**A.** Its CD50 is 3.3 mg/kg.

**Q.** With C[n+]1ccc(COc2ccc(/C=N/NC(=O)c3ccc(N)cc3)cc2)cc1.Cc1ccc(S(=O)(=O)[O-])cc1 as the compound, how does the CD50 (Mus musculus [13]) read?
**A.** The CD50 was 26 mg/kg.

**Q.** Which IC50 [4] does the source give for C[n+]1c(COc2ccc(/C=N/Nc3ccccn3)cc2)cn2ccccc21.Cc1ccc(S(=O)(=O)[O-])cc1 here?
**A.** Its IC50 is 10.1 mg/L.

**Q.** And the IC50 [5]?
**A.** Its IC50 is 7.9 mg/L.

**Q.** And the CD50 (Mus musculus [20])?
**A.** Its CD50 is 53 mg/kg.

**Q.** Br.CC/N=C(\NCC)N/N=C/c1ccc(OCc2n(C)c3ccccc3[n+]2C)cc1.[Br-] was tested. Which CD50 (Mus musculus [14]) did it give?
**A.** The CD50 was 212 mg/kg.

**Q.** And the CD50 (Mus musculus [21])?
**A.** The CD50 was 6.6 mg/kg.

**Q.** With Br.CN(C)C(=N)N/N=C/c1ccc(OCc2cn3ccccc3[n+]2C)cc1.[Br-] as the compound, how does the CD50 (Mus musculus [12]) read?
**A.** The CD50 was 3.3 mg/kg.

**Q.** For C[n+]1c(-c2ccc(/C=N/NC3N=NC(=S)N3N)cc2)cn2ccsc21.[Br-] (centres undefined), which IC50 [4] is on record?
**A.** The IC50 was 4.6 mg/L.

**Q.** What about the IC50 [5] of the same compound?
**A.** Its IC50 is 2.4 mg/L.

**Q.** And the CD50 (Mus musculus [22])?
**A.** Its CD50 is 212 mg/kg.

**Q.** Br.C[n+]1c(-c2ccc(/C=N/NC3=NCCCN3)cc2)cn2ccccc21.[Br-] was tested. Which CD50 (Mus musculus [23]) did it give?
**A.** Its CD50 is 0.1 mg/kg.

**Q.** And the CD50 (Mus musculus [24])?
**A.** Its CD50 is 6.6 mg/kg.

**Q.** For C[n+]1c(-c2ccc(C(=N)N)cc2)cn2ccccc21.Cl.[Cl-], which CD50 (Mus musculus [22]) is on record?
**A.** Its CD50 is 26 mg/kg.

**Q.** For C[n+]1c(COc2ccc(/C=N/Nc3nccs3)cc2)cn2ccccc21.[Br-], which CD50 (Mus musculus [13]) is on record?
**A.** Its CD50 is 53 mg/kg.

**Q.** Which CD50 (Mus musculus [20]) does the source give for Cc1ccc(S(=O)(=O)O)cc1.Cc1ccc(S(=O)(=O)[O-])cc1.Cn1cc[n+](C)c1COc1ccc(/C=N/NC(=N)N2CCCC2)cc1 here?
**A.** Its CD50 is 6.6 mg/kg.

**Q.** With Br.Cc1ccc2n(c1)cc(COc1ccc(/C=N/NC(=N)NO)cc1)[n+]2C.[Br-] as the compound, how does the CD50 (Mus musculus [25]) read?
**A.** Its CD50 is 0.2 mg/kg.

**Q.** Which results are given for Cc1ccc2n(c1)cc(-c1ccc(/C=N/Nc3nc[nH]n3)cc1)[n+]2C.[Br-]?
**A.** IC50 [5]: 3.8 mg/L; CD50 (Mus musculus [26]): 13 mg/kg

Source: ChEMBL document CHEMBL1124947, “Cationic antiprotozoal drugs. Trypanocidal activity of 2-(4'-formylphenyl)imidazo[1,2-a]pyridinium guanylhydrazones and related derivatives of quaternary heteroaromatic compounds” (J Med Chem, 1990)
